Test [1] has as its target T1, Mu-type opioid receptor (Rattus norvegicus, UniProt P33535). Kind of test: Agonist activity at mu opioid receptor in rat brain membranes assessed as stimulation of [35S]GTPgammaS binding after 60 mins in presence of GDP. The test is classed as functional, cell membranes. On the technique in general: GTPγS resists hydrolysis and so accumulates on activated G proteins.

Another test is filed under the species Rattus norvegicus. Kind of test: Selectivity ratio of Ki for delta opioid receptor in Wistar rat brain membranes to Ki for mu opioid receptor in Wistar rat brain membranes. The test is classed as cell membranes. The following applies: Membrane.
Test [2] has as its target T1, Mu-type opioid receptor. Kind of test: Displacement of [3H]-DAMGO from mu opioid receptor in Wistar rat brain membranes after 45 mins by liquid scintillation counting analysis. The test is classed as cell membranes, Membrane.
For test [3], the target named is Delta-type opioid receptor (Rattus norvegicus, UniProt P33533). Nature of the test: Displacement of [3H]-DIDI from delta opioid receptor in Wistar rat brain membranes after 45 mins by liquid scintillation counting analysis. Format: cell membranes, Membrane.
Test [4] has as its target Mu-type opioid receptor (Cavia porcellus, UniProt P97266). Kind of test: Agonist activity at mu opioid receptor in guinea pig ileum. The test is classed as tissue-based. In outline: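 Isolated guinea pig ileum (MOR) and mouse vas deferens (DOR) bioassays; Leu-enkephalin dose-response curve run as standard on each preparation, test IC50 values normalized to it.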
Test [5] concerns the target Kappa-type opioid receptor (Cavia porcellus, UniProt P41144). Kind of test: Displacement of [3H]-U69,593 from kappa opioid receptor in guinea pig brain membranes after 2 hrs by liquid scintillation counting analysis. Format: cell membranes, Membrane. In outline: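 Guinea pig brain membranes incubated 2 h at 0 °C with 0.80 nM [3H]U69,593 plus competitor. IC50 taken from log-dose displacement curves.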
On the technique in general: Displacement assays read how much labelled ligand stays bound in the presence of the test substance.

The structures appear in SMILES notation. Some results are limits rather than exact numbers.

As a reminder, the IC50 is the concentration at which inhibition is half-maximal. Read a high IC50 as weaker potency. Usually Ki stands for a measure of affinity in units of concentration, obtained from inhibition or displacement. Low readings indicate a stronger hold on the target, high ones a looser hold on the target.

Chain of Kappa-type opioid receptor (P41144 whole entry): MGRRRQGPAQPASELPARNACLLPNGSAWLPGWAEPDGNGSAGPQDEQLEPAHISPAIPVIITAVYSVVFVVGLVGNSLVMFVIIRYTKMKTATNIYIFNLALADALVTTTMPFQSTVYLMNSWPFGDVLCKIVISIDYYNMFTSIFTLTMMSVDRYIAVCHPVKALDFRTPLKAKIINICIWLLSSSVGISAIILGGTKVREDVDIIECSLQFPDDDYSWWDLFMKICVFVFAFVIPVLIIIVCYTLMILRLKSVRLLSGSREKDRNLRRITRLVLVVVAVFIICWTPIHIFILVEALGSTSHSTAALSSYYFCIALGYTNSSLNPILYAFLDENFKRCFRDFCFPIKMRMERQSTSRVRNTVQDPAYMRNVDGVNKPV
Chain of Delta-type opioid receptor (P33533 whole entry): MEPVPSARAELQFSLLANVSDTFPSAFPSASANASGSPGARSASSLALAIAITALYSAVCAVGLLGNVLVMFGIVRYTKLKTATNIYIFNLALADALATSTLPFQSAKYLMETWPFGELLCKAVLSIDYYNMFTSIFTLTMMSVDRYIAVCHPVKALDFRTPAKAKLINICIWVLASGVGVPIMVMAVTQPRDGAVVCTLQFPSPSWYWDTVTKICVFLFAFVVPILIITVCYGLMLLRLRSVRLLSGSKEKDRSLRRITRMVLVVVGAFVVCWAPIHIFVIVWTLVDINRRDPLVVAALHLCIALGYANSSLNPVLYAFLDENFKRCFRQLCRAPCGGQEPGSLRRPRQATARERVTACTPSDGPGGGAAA
T1 sequence (P33535 whole entry): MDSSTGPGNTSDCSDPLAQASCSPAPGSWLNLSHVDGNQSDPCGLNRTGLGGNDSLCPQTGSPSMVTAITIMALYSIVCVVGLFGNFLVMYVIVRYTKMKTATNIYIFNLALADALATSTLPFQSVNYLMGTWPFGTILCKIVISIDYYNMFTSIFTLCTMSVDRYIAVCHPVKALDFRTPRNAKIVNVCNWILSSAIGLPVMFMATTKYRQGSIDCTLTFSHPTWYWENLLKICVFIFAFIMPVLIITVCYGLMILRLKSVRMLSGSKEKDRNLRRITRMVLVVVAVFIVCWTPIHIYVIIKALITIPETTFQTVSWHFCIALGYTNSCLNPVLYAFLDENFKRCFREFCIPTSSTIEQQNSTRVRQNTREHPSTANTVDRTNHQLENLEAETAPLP
Chain of Mu-type opioid receptor (Cavia porcellus, UniProt P97266) (P97266 whole entry): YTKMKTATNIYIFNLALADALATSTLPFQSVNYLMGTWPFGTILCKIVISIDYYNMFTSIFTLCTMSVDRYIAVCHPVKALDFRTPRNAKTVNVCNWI

`CN/C1=N/C[C@@H](C(N)=O)NC(=O)[C@H](Cc2ccccc2)NC(=O)CNC(=O)[C@H](NC(=O)[C@@H](N)Cc2ccc(O)cc2)CN1` (stereo in doubt; 10b): the EC50 at Mu-type opioid receptor [1] (read-out: pEC50 (converted)) is 1620 nM.

For `CC(C)C[C@@H]1NC(=O)[C@H](Cc2ccccc2)NC(=O)CNC(=O)[C@H](NC(=O)[C@@H](N)Cc2ccc(O)cc2)CCCN/C(N2CCCC2)=N\CCC[C@@H](C(N)=O)NC1=O`, the Ratio Ki in the test listed under Rattus norvegicus worked out at 3.6. The values for the IC50 (on Mu-type opioid receptor [2]; in test [3]) were 234 nM and 832 nM, respectively. The inhibition constant Ki at Mu-type opioid receptor [2] worked out at 175 nM; in test [3] it was 628 nM. In addition, the EC50 at Mu-type opioid receptor [1] (read-out: EC50) is 8000 nM; at Mu-type opioid receptor [1] (read-out: pEC50 (converted)), 8130 nM.

For the molecule `NC(=O)[C@@H]1C/N=C(/N2CCCCC2)NC[C@@H](NC(=O)[C@@H](N)Cc2ccc(O)cc2)C(=O)NCC(=O)N[C@@H](Cc2ccccc2)C(=O)N1` (stereo in doubt; 14a), the IC50 at Mu-type opioid receptor [4] is 398 nM. Also, the EC50 at Mu-type opioid receptor [1] (read-out: pEC50 (converted)) is 1450 nM.

Take `CN(C)/C1=N/C[C@@H](C(N)=O)NC(=O)[C@H](Cc2ccccc2)NC(=O)CNC(=O)[C@H](NC(=O)[C@@H](N)Cc2ccc(O)cc2)CN1`: the EC50 on Mu-type opioid receptor [1] (read-out: EC50) came to 1830 nM.

On to `NC(=O)[C@@H]1C/N=C(/N2CCCC2)NC[C@@H](NC(=O)[C@@H](N)Cc2ccc(O)cc2)C(=O)NCC(=O)N[C@@H](Cc2ccccc2)C(=O)N1` (stereo in doubt; 13b), for which, in test [5], the Ki was greater than 500 nM. Further, the EC50 at Mu-type opioid receptor [1] (read-out: pEC50 (converted)) is 2820 nM.

Molecule `NC(=O)[C@@H]1C/N=C(/N2CCCC2)NC[C@@H](NC(=O)[C@@H](N)Cc2ccc(O)cc2)C(=O)NCC(=O)N[C@@H](Cc2ccccc2)C(=O)N1` (stereo in doubt; 13c) displayed a Ki in test [5] greater than 500 nM. Also, the EC50 at Mu-type opioid receptor [1] (read-out: pEC50 (converted)) is 4790 nM.

Turning to `NC(=O)[C@@H]1C/N=C(/N2CCCC2)NC[C@@H](NC(=O)[C@@H](N)Cc2ccc(O)cc2)C(=O)NCC(=O)N[C@@H](Cc2ccccc2)C(=O)N1` (stereo in doubt; 13a), in test [5], the Ki was greater than 500 nM. Besides, on Mu-type opioid receptor [1] (read-out: pEC50 (converted)), the EC50 is 1070 nM.

`NC(=O)[C@@H]1C/N=C(/N2CCCCC2)NC[C@@H](NC(=O)[C@@H](N)Cc2ccc(O)cc2)C(=O)NCC(=O)N[C@@H](Cc2ccccc2)C(=O)N1` (stereo in doubt; 14b): the IC50 in test [3] is 4900 nM. On Mu-type opioid receptor [1] (read-out: pEC50 (converted)), the EC50 was 4170 nM.

As for `CC(C)C[C@@H]1NC(=O)[C@H](Cc2ccccc2)NC(=O)CNC(=O)[C@H](NC(=O)[C@@H](N)Cc2ccc(O)cc2)CCCN/C(N(C)C)=N\CCC[C@@H](C(N)=O)NC1=O`, the Ratio Ki in the test listed under Rattus norvegicus came to 10.2. Moreover, the Ki in test [5] is greater than 500 nM; at Mu-type opioid receptor [2], 14.3 nM; in test [3], 146 nM. Moreover, the IC50 is 19.5 nM at Mu-type opioid receptor [2] and 195 nM in test [3]. Besides, the EC50 at Mu-type opioid receptor [1] (read-out: EC50) is 1520 nM; on Mu-type opioid receptor [1] (read-out: pEC50 (converted)), 1550 nM.

Turning to `CC(C)C[C@@H]1NC(=O)[C@H](Cc2ccccc2)NC(=O)CNC(=O)[C@H](NC(=O)[C@@H](N)Cc2ccc(O)cc2)CCCN/C(N)=N\CCC[C@@H](C(N)=O)NC1=O`, in the test filed under Rattus norvegicus, the Ratio Ki amounted to 5.9. The Ki in test [5] was greater than 500 nM; at Mu-type opioid receptor [2], 18.4 nM; in test [3], 108 nM. For the same molecule, the IC50 on Mu-type opioid receptor [2] is 25.1 nM; in test [3], 145 nM. Moreover, the EC50 on Mu-type opioid receptor [1] (read-out: EC50) is 3010 nM.

For the molecule `CC(C)C[C@@H]1NC(=O)[C@H](Cc2ccccc2)NC(=O)CNC(=O)[C@H](NC(=O)[C@@H](N)Cc2ccc(O)cc2)CCCNC(=S)NCCC[C@@H](C(N)=O)NC1=O`, in the test filed under Rattus norvegicus, the Ratio Ki came out at 8.3. For the same molecule, the IC50 at Mu-type opioid receptor [2] was 12.3 nM; in test [3], 97.7 nM. The Ki was determined as 9.1 nM at Mu-type opioid receptor [2] and 75.7 nM in test [3]. For the same molecule, the EC50 was 589 nM at Mu-type opioid receptor [1] (read-out: EC50) and 603 nM at Mu-type opioid receptor [1] (read-out: pEC50 (converted)).

Consider `C/N=C1/NCCC[C@@H](C(N)=O)NC(=O)[C@H](CC(C)C)NC(=O)[C@H](Cc2ccccc2)NC(=O)CNC(=O)[C@H](NC(=O)[C@@H](N)Cc2ccc(O)cc2)CCCN1`, for which, in the test filed under Rattus norvegicus, the Ratio Ki stood at 10.3. For the same molecule, the Ki in test [5] was greater than 300 nM; at Mu-type opioid receptor [2], 17.9 nM; in test [3], 185 nM. Also, the IC50 on Mu-type opioid receptor [2] is 24 nM; in test [3], 245 nM. Also, on Mu-type opioid receptor [1] (read-out: EC50), the EC50 amounted to 1230 nM.

As to `NC(=O)[C@@H]1CNC(=S)NC[C@@H](NC(=O)[C@@H](N)Cc2ccc(O)cc2)C(=O)NCC(=O)N[C@@H](Cc2ccccc2)C(=O)N1` (stereo in doubt; 7a), the IC50 on Mu-type opioid receptor [4] was determined as 1.76 nM.

In the case of `CS/C1=N/CCC[C@@H](C(N)=O)NC(=O)[C@H](CC(C)C)NC(=O)[C@H](Cc2ccccc2)NC(=O)CNC(=O)[C@H](NC(=O)[C@@H](N)Cc2ccc(O)cc2)CCCN1`, the Ratio Ki in the test filed under Rattus norvegicus worked out at 9.1. Further, the IC50 is 28.8 nM at Mu-type opioid receptor [2] and 251 nM in test [3]. Further, the Ki worked out at 21 nM at Mu-type opioid receptor [2] and 191 nM in test [3]. Moreover, the EC50 was 652 nM at Mu-type opioid receptor [1] (read-out: EC50) and 661 nM at Mu-type opioid receptor [1] (read-out: pEC50 (converted)).

In the case of `CN/C1=N/C[C@@H](C(N)=O)NC(=O)[C@H](Cc2ccccc2)NC(=O)CNC(=O)[C@H](NC(=O)[C@@H](N)Cc2ccc(O)cc2)CN1` (stereo in doubt; 10a), the EC50 on Mu-type opioid receptor [1] (read-out: pEC50 (converted)) is 282 nM.

Regarding `NC(=O)[C@@H]1C/N=C(/N2CCCCC2)NC[C@@H](NC(=O)[C@@H](N)Cc2ccc(O)cc2)C(=O)NCC(=O)N[C@@H](Cc2ccccc2)C(=O)N1` (stereo in doubt; 14c), in test [3], the Ki turned out to be 3500 nM. Also, the EC50 on Mu-type opioid receptor [1] (read-out: pEC50 (converted)) was 7590 nM.

Values taken from ChEMBL document CHEMBL2401649, “Cyclic enkephalins with a diversely substituted guanidine bridge or a thiourea bridge: synthesis, biological and structural evaluations” (J Med Chem, 2013).
